NF-kB expr up – activators of NF-kB expression in neurons, primary screen, cell-based, HTS; human neuronal cells, NF-kB reporter expression; active compounds read high; fold change at 12.5 µM; 1.6% of 190,000 active; in the data active = fold change above about 3.3
FLuc inh counter – firefly luciferase enzyme inhibitors, primary screen, artefact control for luciferase-based inhibitor screens, biochemical, luminescence, ATPLite. inhibition, % at 10 µM. Luciferin 4-monooxygenase (Photinus pyralis), P08659. 1.5% of 200,000 active. 10 min;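 active = inhibition above about 50% when tested at 10 µM, limit read from the data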
Target sequence (P08659 whole entry, looked up): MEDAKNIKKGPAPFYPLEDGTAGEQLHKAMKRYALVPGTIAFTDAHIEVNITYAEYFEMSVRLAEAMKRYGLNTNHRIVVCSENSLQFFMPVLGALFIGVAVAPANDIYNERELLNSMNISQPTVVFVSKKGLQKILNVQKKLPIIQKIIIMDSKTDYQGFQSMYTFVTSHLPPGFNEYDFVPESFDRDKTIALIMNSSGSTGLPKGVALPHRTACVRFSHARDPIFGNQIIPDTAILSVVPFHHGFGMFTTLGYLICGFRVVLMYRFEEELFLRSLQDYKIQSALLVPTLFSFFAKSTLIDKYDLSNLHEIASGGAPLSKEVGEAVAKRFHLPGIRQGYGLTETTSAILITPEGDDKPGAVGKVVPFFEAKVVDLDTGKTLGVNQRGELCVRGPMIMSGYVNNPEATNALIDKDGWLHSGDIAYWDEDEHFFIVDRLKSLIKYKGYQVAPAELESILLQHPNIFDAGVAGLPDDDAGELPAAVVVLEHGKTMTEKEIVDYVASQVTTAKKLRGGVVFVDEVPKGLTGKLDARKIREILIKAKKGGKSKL
Rad51 HR inh – human RAD51 strand exchange inhibitors, primary screen, biochemical, fluorescence; AID 1385, 2008; hRad51 DNA strand exchange, fluorescence dequenching; inhibition, % at 10 µM; 0.085% of 200,000 active; DNA repair protein RAD51 homolog 1 (Homo sapiens), Q06609;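 active = inhibition above 40% at the single screening dose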
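material = hRad51 filaments on single-stranded DNA | reagent = Donor/quencher-labelled 47-bp dsDNA substrate | compound = 10 µM final, single point | schedule = strand-exchange reaction 15 min at room temperature | measured by = fluorescein emission 520 nm, excitation 485 nm | read-out basis = % inhibition versus plate control and blank means | benchmarks = plate controls and plate blanks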
FLuc stim CS – FLuc activators, initial screening, artefact control for FLuc-dependent activation tests, biochemical, ATPlite luminescence; AID 1027, 2008; ATPlite luciferase biochemical, 10 min; 0 = ATP-free wells, 1 = DMSO control; activation factor at 10 µM; Luciferin 4-monooxygenase (Photinus pyralis), P08659; 200,000 tested, under 10 active;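 active = luciferase activation factor, scaled between plate controls, of at least 2 with compound at 10 µM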
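Material: luciferase plus luciferin reagent, cell-free. Medium: PBS buffer for ATP. Also added: ATP substrate, dispensed from a 10.24 µM working solution in PBS. Doses: test compounds dosed from 2 mM stocks in 100% DMSO. Incubation: 10 min post-reagent at room temperature. Technique: light output (luminescence). Read-out basis: luminescence gain marking luciferase activators.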
STAT1 activator – STAT1 signaling activators, primary screen, cell-based, HTS, luciferase reporter; 2.6% of 200,000 active; AID 932, 2007; activation (% of control), % at 5.5 µM; NIH 3T3 STAT1-luciferase reporter, IFN-gamma, luminescence; 100% = IFN-gamma alone, no compound;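 active = activation above the screen-wide mean activation plus 3 SD, cut at about 130% in these data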
APP 5'UTR act – activators of APP 5'UTR luciferase reporter, primary screen, SH-SY5Y cells. SH-SY5Y APP 5'UTR luciferase reporter, luminescence; zero percent = DMSO vehicle wells. activation, % at 2 µM. 1% of 190,000 active. AID 1276, 2008;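 active = activation above a set limit, based on mean plus 3 SD of controls, cut at about 140% in these data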
Hits are given with their value; – = inactive; · = not tested or not shown. Most compounds without a hit are left out; they make up all but 3.9% or so of the library.

SMILES	NF-kB expr up	FLuc inh counter	Rad51 HR inh	FLuc stim CS	STAT1 activator	APP 5'UTR act
C(=C\c1nc(-c2ccncc2)no1)/c1ccccc1	·	–	·	–	150	–
C/C(=N\NC(=O)c1cc(C)[nH]n1)c1cccs1	–	56	–	–	–	–
Cc1ccc(-n2c(C)cc(C3=NNC(=NC4CC4)SC3)c2C)cc1C	–	63	–	–	–	155
Cn1nnc(-c2ccc(OCc3ccccc3F)cc2)n1	7.83	–	–	–	–	138.2
CCN1C/C(=C/c2ccc(N3CCOCC3)cc2)C(=O)/C(=C/c2ccc(N3CCOCC3)cc2)C1	5.32	–	–	–	–	–
Cc1ccc(/C=N/NC(=O)C(C)Oc2ccccc2[N+](=O)[O-])s1 (centres undefined)	–	–	·	–	–	–
O=C(NCc1ccc(F)cc1)c1ccc(Br)o1	–	–	–	–	–	–
CCOC(=O)c1c(C)oc2c1c(C(c1cccnc1)N1CCCCC1)c(O)c1ccccc12 (centres undefined)	6.57	–	·	–	–	–
C/C(=N/NC(=O)c1cnccn1)c1cccs1	–	–	–	–	135	–
O=[N+]([O-])c1cccc(-c2nc(-c3ccccc3)no2)c1	3.8	–	–	–	138	–
Cc1ccc(N=Nc2c(N)nn3c(C)cc(C)nc23)cc1	–	–	–	–	–	–
O=C(Nn1cnnc1)c1cc2c(s1)CCCCC2	–	–	·	–	–	–
C=CCn1c(C(C)NC(=O)c2cccc(C)c2)n[nH]c1=S (centres undefined)	3.3	–	–	–	–	–
Cc1ccc(OCC(=O)O/N=C(\N)c2ccccn2)cc1	–	–	–	–	144	–
CC1(C)Oc2ccc(NC(=O)c3ccco3)cc2O1	–	63	–	–	129	–
O=C(NC1CCCCCCC1)c1cc(F)c(F)cc1Cl	–	–	–	–	130	–
CCN(CC)c1ncc(C#N)c(N)n1	·	·	–	·	·	·
CC(C)(C)c1ccc(/C=C/C(=O)N2CCOCC2)cc1	–	–	·	–	132.4	–
CCN(CC)C(=O)Oc1ccc2ccccc2c1Br	–	–	–	–	135	–
O=C1CN(C(=O)COC(=O)c2ccc[n+]([O-])c2)c2ccccc2N1	–	–	–	–	–	–
Fc1ccc(-n2nnc(-c3ncc[nH]3)n2)cc1	·	·	–	·	·	·
COc1ccc(/C(N)=N/OC(=O)CSc2ccc(C)cc2)cc1	–	–	–	–	–	–
Clc1ccc(-n2nnc(-c3nccs3)n2)cc1Cl	4.8	59	–	–	–	199
Cc1ccc(S(=O)(=O)Nc2n[nH]nc2C(=O)NC2CCCCC2)cc1	–	–	–	–	–	–
Cc1ccc(-n2nnc(-c3cc4ccccc4nc3Cl)n2)cc1	–	–	–	–	–	–
SMILES	NF-kB expr up	FLuc inh counter	Rad51 HR inh	FLuc stim CS	STAT1 activator	APP 5'UTR act
Cc1cccc(NC(=O)c2cnc3ccccn3c2=O)c1	–	83.6	–	–	–	–
CCCSc1nc2c(cnn2-c2ccccc2)c(=O)n1N	·	·	–	·	·	·
CC1CCCCC1NC(=S)Nc1ccc(Cl)cc1Cl (centres undefined)	–	–	41	–	–	–
CCOc1ccc(N/C=C/C(=O)c2ccccc2)c([N+](=O)[O-])c1	–	94	–	–	–	157
Cc1cc(NC(=O)NN2CCOCC2)nn1-c1c(Cl)cccc1Cl	·	·	–	·	·	·
CN(Cc1ccon1)Cc1cn(Cc2ccccc2)nc1-c1ccc2c(c1)OCO2	–	–	–	–	–	–
CN=c1scc(-c2ccccc2F)n1/N=C/c1ccc(O)c(O)c1O	–	98	–	–	–	–
O=C(Nc1ccccc1)C1Cc2ccccc2CN1C(=O)c1ccco1 (centres undefined)	–	–	–	–	130.1	–
Cc1nn(C)cc1CNC(=O)C1(C)CC1(Cl)Cl (centres undefined)	–	–	·	–	–	–
CCOc1ccc(-c2cc(C(=O)OC)nc3c2c(=O)n(C)c(=O)n3C)cc1	·	·	–	·	·	·
Cc1ccc(/C(N)=N/OC(=O)CSc2ccccc2)cc1	–	–	–	–	130	180
CN(c1ccc(C(=O)NCCc2ccccc2)cc1)S(C)(=O)=O	–	–	–	–	141	–
O=C(Nc1ccc2oc(-c3ccccc3)nc2c1)c1ccncc1	–	–	–	–	–	–
Cc1ccc(C(=O)O/N=C(\N)c2ccc(Br)cc2)cc1	3.8	–	·	–	137	–
O=C(Nc1ccc2oc(-c3ccccc3)nc2c1)c1cccs1	–	–	–	–	142.7	154.6
O=[N+]([O-])c1ccc(N/N=C/c2ccc[nH]2)cc1	25.8	–	·	–	–	–
CCc1cccc(C)c1N1C(=O)CC(C)(C)CC1=O	·	·	–	·	·	·
COc1cccc2cc(-c3csc(CCn4nc(C)cc4C)n3)c(=O)oc12	–	–	–	–	–	–
Cc1ccc(Nc2nnc(SCC(=O)Nc3ncc(S(=O)(=O)c4ccc([N+](=O)[O-])cc4)s3)s2)cc1	–	–	–	–	–	–
CC(=O)Oc1ccc2c(=O)c(-c3ccccc3)coc2c1	–	–	–	–	131	–
CC(=O)Nc1ccc2nc(-c3ccccn3)[nH]c2c1	–	51	–	–	–	–
COc1ccccc1/C=C/C(=O)Nc1cccc(C(C)=O)c1	–	–	–	–	–	–
CCCCCc1nnc(NC(=O)C2COc3ccccc3O2)s1 (centres undefined)	–	–	–	–	–	–
N/C(=N\OC(=O)c1cccc(Br)c1)c1ccc(Br)cc1	–	–	–	–	–	–
O=C(O)COc1ccc(/C=N/Nc2nc(Nc3ccccc3)nc(N3CCCCC3)n2)cc1	–	55	–	–	–	–
COc1ccc(/C(=N\Nc2ccccc2C(=O)O)c2ccccc2)cc1	–	–	–	–	–	–
Cc1ccc(-c2nnc(Sc3nc4ccccc4o3)c3ccccc23)cc1	4.9	–	–	–	–	–
C[C@]12CCC(O)CC1CCC1C2CC[C@]2(C)C(c3cc(C(F)(F)F)n[nH]3)CCC12 (some centres undefined)	·	·	–	·	·	·

Compound activity deposited in PubChem by several laboratories.
